CHOP UPR activ = activators of apoptotic CHOP UPR arm, primary screen, cell-based, CHO-CHOP luciferase reporter, luminescence, uHTS. 330,000 tested, 0.34% active. AID 449763, 2010. UPR activation; percent of tunicamycin response over DMSO baseline. activation, % at 10 µM;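 active = at 10 µM dose, activation of 40% or more, normalized to positive control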;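 also: 100% = tunicamycin at 10 µg/mL and 0% = DMSO alone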
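Evaluation: % reporter activation, DMSO baseline versus tunicamycin full activation; System: CHO-CHOP luciferase reporter cell line; Input: 500 cells/well; Incubation: 6 h compound treatment, 37 °C; Measured by: Steady-Glo luciferase luminescence; Dosing: one dose, 10 µM in 0.5% DMSO; Buffer or medium: F12 medium, 10% FBS; Benchmarks: positive tunicamycin 10 µg/mL, negative DMSO alone.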
UPR XBP1 act = activators of adaptive XBP1 UPR arm, primary screen, cell-based, CHO-XBP1 luciferase reporter, luminescence, uHTS; 330,000 tested, 0.33% active; IRE1-XBP1 UPR activation; percent of tunicamycin response, DMSO as zero; activation, % at 20 µM;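 active = versus positive control, 20 µM dose yields 30% or more activation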;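 also: 100% = tunicamycin at 10 µg/mL and 0% = DMSO only wells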
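Material: CHO cell line with stable XBP1 luciferase reporter; buffer or medium: F12 medium containing 10% fetal bovine serum; compound: single point, 20 µM final compound, 1% DMSO; incubation: 6 h treatment, 37 °C; measured by: glow luminescence from Steady-Glo reagent; evaluation: activation, % of tunicamycin; control set: tunicamycin high, DMSO low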
CHOP inhibitor = inhibitors of CHOP promoter induction, primary screen, cell-based, unfolded protein response, luciferase reporter; CHO-K1 CHOP-promoter luciferase, tunicamycin-induced, 15-18 h; inhibition, % at 10 µM; 220,000 tested, 3.8% active;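 active = compounds that reduced the stress-induced luciferase reporter signal by more than about 70% of percent inhibition, limit read from the data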;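 also: 0% = tunicamycin plus vehicle and 100% = wells without tunicamycin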
H9c2 protect = cardioprotection against H2O2-induced cell death, primary screen, uHTS, H9c2 cells, ATPLite luminescence; 360,000 tested, 0.63% active; protection from H2O2 cell death, % at 20 µM; H9c2 cardiomyocytes, H2O2 injury protection, 2 h; AID 588492, 2011;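 active = compounds giving at least 50% protection of heart cells from peroxide-induced death in the single-dose screen, raw or plate-pattern-corrected value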;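 also: 0% = DMSO wells with peroxide and 100% = DMSO wells without peroxide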
hiPSC survival = enhancers of single-cell hiPSC survival, primary screen, ATPlite luminescence | 100% = ROCK inhibitor wells, 0% = DMSO | survival enhancement, % at 20 µM | AID 602274, 2012 | 360,000 tested, 0.044% active; in the data active = survival enhancement above about 18%;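 also: cells exposed to compounds for 16 hours before the ATP read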
An asterisk follows results filed as active; · = no result shown. The sample as a whole holds a higher share of hits than the screen did.

SMILES	CHOP UPR activ	UPR XBP1 act	CHOP inhibitor	H9c2 protect	hiPSC survival
CCOC(=O)Cc1csc(NC(=O)c2c(O)c3ccccc3n(CCC(C)C)c2=O)n1	12	-2	89*	-3	-3
O=c1[nH]c(=O)n(CCC2=CCCCC2)c(O)c1/C=N/Nc1cccc2ccccc12	-1	-2	71*	3	-1
Cc1ccc2c(c1)CC1(CN2C)C(=O)NC(=O)N(CCc2ccccc2)C1=O (configuration not stated)	-1	0	91*	1	1
C=CCc1cc(C=C2C(=O)N(C)C(=O)N(C)C2=O)cc(OCC)c1OCc1ccccc1	0	-3	89*	-7	2
CCCCCCn1c(=O)c(C(=O)Nc2nc(CC(=O)OCC)cs2)c(O)c2ccccc21	18	-2	84*	-6	-1
CC1(C)CN=C(Nc2ccc(F)c(F)c2)S1	2	0	82*	4	-1
O=c1cc(C(F)(F)F)c2cc3c4c(c2o1)CCCN4CCC3	0	-1	93*	-5	0
CCCCn1c(O)c(C=NC2CC3CCC2(C)C3(C)C)c(=O)[nH]c1=O (configuration not stated)	1	0	95*	-5	-2
CCOC(=O)[C@]12Cc3c(cc(OC)c(OC)c3OC)[C@H]1N(C)C(=O)c1ccccc12	·	·	·	·	0
CC(C)Oc1cc(-n2c(=S)[nH]c3ccccc3c2=O)c(Cl)cc1Cl	1	2	83*	4	9
CCCCn1c(NC(=O)c2ccc(Br)o2)c(C(=O)OCC)c2nc3ccccc3nc21	7	62*	24	-3	-5
CCC1C(c2cc(OC)c(OC)c(OC)c2)c2cc3c(cc2OC1N1CCCC1)OCO3 (configuration not stated)	·	·	·	-1	3
Cc1cc(/C=C2\C(=O)NC(=O)N(c3ccc(Cl)cc3)C2=O)c(C)n1C	-1	1	79*	37	0
O=c1[nH]c2ccccc2n1C1CCN(C(CCc2ccccc2)c2nnnn2C2CCCC2)CC1 (configuration not stated)	·	·	·	21	3
CCCCCn1c(=O)c(C(=O)Nc2ccccc2)c(O)c2ccccc21	3	-2	·	32	1
CP(=O)(O)C1=CCNCC1	·	·	1	·	·
C1=C(c2c[nH]c3ccccc23)CCNC1	1	2	77*	·	·
N[C@@H](Cn1cc(I)c(=O)[nH]c1=O)C(=O)O	·	·	-7	·	·
Cc1ccccc1N1C(=O)NC(=O)/C(=C\c2cc(Br)c(N3CCOCC3)o2)C1=O	18	3	72*	9	0
Cc1ccc(N2C(=O)NC(=O)C3(Cc4ccccc4N4CCN(c5ccccc5)CC43)C2=O)cc1 (configuration not stated)	0	4	70*	2	-3
CCCCCCCCCCCCCC(=O)O[C@@H]1[C@@H](C)[C@@]2(O)[C@@H](C=C(CO)C[C@@]3(O)C(=O)C(C)=C[C@@H]23)C2C(C)(C)[C@@]21OC(C)=O (some centres not stated)	·	·	-44	·	·
CCCC(C)C1C(C#N)=C(N)Oc2c1c(=O)oc1ccccc21 (configuration not stated)	2	-2	76*	28	5
CC12NC(Cc3ccccc31)c1ccccc12 (configuration not stated)	·	·	-21	·	·
O=C1NCN(c2ccccc2)C12CCN(C(c1nnnn1C1CCCCC1)C1CC1)CC2 (configuration not stated)	·	·	·	7	-3
C=CC12CN(C)C3C4COC(CC41)C1(C(=O)Nc4ccccc41)C32 (configuration not stated)	·	·	·	2	2
SMILES	CHOP UPR activ	UPR XBP1 act	CHOP inhibitor	H9c2 protect	hiPSC survival
O=c1c2ccccc2nc(/C=C/c2ccccc2)n1-c1ccc(O)cc1	1	5	·	14	0
O=c1[nH]c(=O)n(CCC2=CCCCC2)c(O)c1/C=N/Nc1ccccc1	2	-1	61	3	1
O=C1NC(=O)C2(Cc3ccccc3N3CCCC32)C(=O)N1c1cccc(Cl)c1 (configuration not stated)	-1	1	12	25	6
O=c1c2ccccc2nc(/C=C/c2ccc(O)c(O)c2)n1-c1ccccc1	4	13	·	56*	0
CCOC(=O)[C@@H]1[C@H]2COc3ccc(Br)cc3[C@H]2N2C(=O)N(c3cccc(C)c3)C(=O)[C@]12C	1	2	·	-3	2
CCOC(=O)[C@]12Cc3cc(C)ccc3[C@H]1N(C)C(=O)c1cc(OC)ccc12	·	·	·	·	-1
Cc1ccc(CN2C(=O)NC(=O)C3(Cc4c(nc5ccccn5c4=O)N4CCCCCC43)C2=O)cc1 (configuration not stated)	8	2	86*	12	2
CCOC(=O)C1(CCc2ccccc2)CCN(Cc2ccc3c(c2)OCCO3)CC1	-2	-3	10	-14	-1
Cc1ccc(-c2cc(-c3ccccc3)cc(-c3ccccc3)[n+]2-c2ccccc2)cc1	29	-4	·	-27	-3
O=c1[nH]c(=O)n(Cc2ccccc2)c(O)c1/C=C1\C=Nc2ccccc21	-3	12	83*	6	1
CC(C)C1C(C#N)=C(N)Oc2c1c(=O)oc1ccccc21 (configuration not stated)	·	·	·	2	1
NC(=O)Nc1ccc(C(=O)OCC(=O)Nc2ccc(Cl)cc2C(=O)c2ccccc2)cc1	0	1	76*	-1	3
C=CCNC(=O)c1c(N)n(Cc2ccco2)c2nc3ccccc3nc12	0	-3	77*	-3	0
COc1cc(/C=C/c2nc3ccccc3c(=O)n2-c2ccccc2O)ccc1O	5	6	·	50*	0
O=c1[nH]c(=O)n(CC2CCCO2)c(O)c1/C=C1\C=Nc2ccccc21 (configuration not stated)	0	1	2	11	2
C=CCN1Cc2ccccc2-n2nncc2C1	·	·	·	3	-1
C[C@H](CO)N1C[C@H](C)[C@@H](CN(C)C(=O)Oc2ccc3ccccc3c2)OCc2cn(nn2)CCCC1=O	·	·	·	-2	-1
O=C(O)c1ccc2c(c1)C1C(Cl)C(Sc3ccccc3[N+](=O)[O-])CC1C(c1cccc([N+](=O)[O-])c1)N2 (configuration not stated)	·	·	81*	3	0
CCCCCCn1c(=O)c(C(=O)Nc2c(C)n(C)n(-c3ccccc3)c2=O)c(O)c2ccccc21	1	4	90*	-8	1

Source: PubChem BioAssay (several laboratories)
